Each block holds one compound with its values, some of them ahead of it.
Assays:
HDAC1–3 = experiment: Fluorogenic substrate screening assay; assay type: biochemical, human; settings: substrate 50 μM, HDACs 50 nM, tris buffer, 37°C, 60 min; n = 2
HDAC3 = assay type: biochemical, human; settings: acid-extracted histones from HeLa cells, recombinant HDAC3
Method in brief: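 Histones acid-extracted from HeLa cells (hypotonic sucrose/Triton wash, no-salt EDTA/EGTA step, 0.2 M H2SO4 overnight at 4°C, 20% TCA precipitation). 20 μg histones incubated with 0.2 μg recombinant human HDAC at 37°C for 1 or 4 h in tris buffer (50 mM tris/Cl, 137 mM NaCl, 2.7 mM KCl, 1 mM MgCl2, pH 8). Stopped by boiling 5 min in loading buffer; Western blot readout.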

HeLa cells = experiment: Histone lactylation and acetylation in HeLa cells after inhibitor treatment; assay type: cell-based, human; settings: 5-hour treatment, TMP195 5 μM, NAM 10 mM; for global histone lactylation levels: sodium butyrate 2 mM, TSA 1 μM, apicidin 1 μM
Method in brief: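 HeLa cells treated 5 h with pan-HDAC inhibitors (2 mM or 1 μM), HDAC1–3-selective inhibitor (1 μM), class IIa-selective inhibitor (5 μM) or pan-sirtuin inhibitor (10 mM). Histone lactylation and acetylation by Western blot: blocked in 3% BSA/TBST 1 h at RT, primary antibody overnight at 4°C, LI-COR secondary 1:10,000 for 1 h, Odyssey imaging.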

[1] = tested on: HEK293T whole-cell lysates; experiment: Fluorogenic lysate deacylase assay; assay type: biochemical, human; settings: 37°C, 60 min; for conversion of AMC substrate by whole-cell lysate: substrate 50 μM, lysate 30 μg per well, NAD+ 500 μM, tris buffer, n = 4
HDAC1 = HDAC1 (Homo sapiens, UniProt Q13547); experiment: Fluorogenic Michaelis-Menten assay; assay type: biochemical; settings: K(D-la) versus K(L-la), Ac-LGK-AMC; stated for HDAC1/2
Chain of HDAC1 (Q13547 whole entry): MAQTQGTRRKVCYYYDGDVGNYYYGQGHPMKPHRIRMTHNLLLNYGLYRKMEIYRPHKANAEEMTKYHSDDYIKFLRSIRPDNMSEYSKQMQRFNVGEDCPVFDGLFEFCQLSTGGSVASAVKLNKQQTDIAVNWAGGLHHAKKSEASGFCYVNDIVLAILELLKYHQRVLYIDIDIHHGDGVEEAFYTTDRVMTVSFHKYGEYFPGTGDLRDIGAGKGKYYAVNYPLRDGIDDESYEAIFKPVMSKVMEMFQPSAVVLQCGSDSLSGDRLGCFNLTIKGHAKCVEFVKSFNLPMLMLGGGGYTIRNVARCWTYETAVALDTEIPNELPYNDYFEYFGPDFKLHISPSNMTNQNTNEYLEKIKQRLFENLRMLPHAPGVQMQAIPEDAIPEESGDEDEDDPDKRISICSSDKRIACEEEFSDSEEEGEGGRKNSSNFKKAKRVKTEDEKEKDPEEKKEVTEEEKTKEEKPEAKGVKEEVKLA

HDAC2 = experiment: Fluorogenic Michaelis-Menten assay; assay type: biochemical, human; settings: K(D-la) versus K(L-la), Ac-LGK-AMC; stated for HDAC1/2
HDAC3/NCoR2 = HDAC3/NCoR2 (Homo sapiens, UniProt O15379+Q9Y618); experiment: Fluorogenic Michaelis-Menten assay; assay type: biochemical; settings: K(D-la) versus K(L-la), Ac-LGK-AMC
Chain of HDAC3/NCoR2 (O15379 whole entry): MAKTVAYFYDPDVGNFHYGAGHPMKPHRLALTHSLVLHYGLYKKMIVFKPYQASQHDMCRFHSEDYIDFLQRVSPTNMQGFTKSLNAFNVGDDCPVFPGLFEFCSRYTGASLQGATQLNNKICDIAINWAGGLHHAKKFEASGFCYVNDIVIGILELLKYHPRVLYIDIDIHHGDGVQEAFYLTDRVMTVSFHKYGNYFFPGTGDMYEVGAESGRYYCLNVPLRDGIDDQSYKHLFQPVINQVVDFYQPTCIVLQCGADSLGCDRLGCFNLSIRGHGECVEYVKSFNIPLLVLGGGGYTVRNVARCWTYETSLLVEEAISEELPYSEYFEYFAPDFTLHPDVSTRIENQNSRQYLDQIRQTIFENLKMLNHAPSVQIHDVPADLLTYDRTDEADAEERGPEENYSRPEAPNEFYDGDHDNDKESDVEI
Chain of HDAC3/NCoR2 (Q9Y618 389-480 partner limits assumed): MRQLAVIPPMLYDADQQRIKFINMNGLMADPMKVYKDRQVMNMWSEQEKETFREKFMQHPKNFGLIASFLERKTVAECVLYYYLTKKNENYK

deacylase activity (AMC release) (HDAC1–3): measurable activity
Compound: Ac-Gln-Pro-Lys-Lys(L-La)-AMC [4b]

Compound: CCC(=O)CCCCC[C@@H]1NC(=O)[C@H]2CCCCN2C(=O)[C@H]([C@@H](C)CC)NC(=O)[C@H](Cc2cn(OC)c3ccccc23)NC1=O [apicidin]
inhibition of HDAC3-mediated decrease of global histone lactylation (HDAC3): could be inhibited | global histone lactylation levels (HeLa cells): enhanced lactylation

Compound: NC(=O)c1cccnc1 [NAM, nicotinamide]
effect of inhibitor on lysate deacylation of 1a–c ([1]; NAM 10 mM, substrates 50 μM): did not substantially change the outcome of the deacylation events | histone Kac levels (HeLa cells): does not affect histone Kac levels | global histone lactylation levels (HeLa cells): failed to affect histone lactylation levels substantially

Compound: Ac-Ala-Pro-Arg-Lys(L-La)-AMC [1b]
conversion of AMC substrate by whole-cell lysate [1]: able to remove the lactyl modifications, albeit to a lower extent than the corresponding Kac modification

fold higher kcat/KM for 2c than for 2b (HDAC1): > 6 fold | fold higher kcat/KM for 2c than for 2b (HDAC2): > 6 fold | fold higher kcat/KM for 2c than for 2b (HDAC3/NCoR2): 3.5 fold
Compound: Ac-Leu-Gly-Lys(D-La)-AMC [2c]

Compound: Ac-Ala-Pro-Arg-Lys(D-La)-AMC [1c]
conversion of AMC substrate by whole-cell lysate [1]: converted to a larger extent than its K(L-la) counterpart

Compound: CC(C)(CNC(=O)c1cccc(-c2noc(C(F)(F)F)n2)c1)c1coc(-c2ccccc2)n1 [TMP195]
histone Kac levels (HeLa cells): lack of effect | global histone lactylation levels (HeLa cells): failed to affect histone lactylation levels substantially

Compound: CC(/C=C/C(=O)NO)=C\[C@@H](C)C(=O)c1ccc(N(C)C)cc1 [TSA, trichostatin A]
inhibition of HDAC3-mediated decrease of global histone lactylation (HDAC3): could be inhibited | global histone lactylation levels (HeLa cells): increased global histone lactylation levels

Compound: CCCC(=O)[O-].[Na+] [sodium butyrate]
global histone lactylation levels (HeLa cells): increased global histone lactylation levels

From PMC8769552 (Science Advances, 2022)
